{
  "source": "ChEMBL document CHEMBL5724801",
  "about": "“EUbOPEN Chemogenomics Library - Multiplex” (2024)",
  "tested_on": "HEK-293T",
  "experiment": "Multiplex assay against HEK293T",
  "format": "toxicity, cell-based",
  "conditions": "human",
  "summary_of_the_method": "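On a CQ1 microscope at 37°C and 5% CO2, live cells were imaged after compound addition. They had been stained at seeding with Hoechst33342, BioTracker Green Microtubule Cytoskeleton Dye, MitoTracker Red and Annexin V Alexa Fluor 680. CellPathfinder machine-learning gating assigned cells to Hoechst high-intensity objects or normal cells, normal cells to healthy, pyknosed or fragmented nuclei, and pyknosed cells to mitotic or apoptotic. Tubulin, mitochondrial-mass and membrane-permeability phenotypes are per cents of healthy-nucleus cells.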",
  "key": {"[1]": {"conditions": "12 h, 1 µM, compound concentration 1 uM"}, "[2]": {"conditions": "12 h, 10 µM, compound concentration 10 uM"}, "[3]": {"conditions": "24 h, 1 µM, compound concentration 1 uM"}, "[4]": {"conditions": "24 h, 10 µM, compound concentration 10 uM"}, "[5]": {"conditions": "48 h, 1 µM, compound concentration 1 uM"}, "[6]": {"conditions": "48 h, 10 µM, compound concentration 10 uM"}},
  "note": "Several values for one entry are separate records, joined by “and”; a condition that tells them apart may be missing. Identical values can stand only once.",
  "data": [
    {"molecule": "COC(c1ccccc1)(c1ccccc1)[C@H](Oc1nc(C)cc(C)n1)C(=O)O", "note": "[AMBRISENTAN]", "values": [
      {"measurement": "Population Apoptotic (%)", "setting": "[1]", "result": 38, "unit": "%"},
      {"measurement": "Population Fragmented Nuclei (%)", "setting": "[1]", "result": 7, "unit": "%"},
      {"measurement": "Population Healthy Nuclei (%)", "setting": "[1]", "result": "75% and 81%"},
      {"measurement": "Population Hoechst High Intensity Objects (%)", "setting": "[1]", "result": "6% and 11%"},
      {"measurement": "Population Membrane Permeable-Phenotype (%)", "setting": "[1]", "result": 0, "unit": "%"},
      {"measurement": "Population Mitochondria Different-Phenotype (%)", "setting": "[1]", "result": "53% and 63%"},
      {"measurement": "Population Mitotic Cells (%)", "setting": "[1]", "result": 61, "unit": "%"},
      {"measurement": "Population Normal (%)", "setting": "[1]", "result": "93% and 88%"},
      {"measurement": "Population Pyknosed Nuclei (%)", "setting": "[1]", "result": "16% and 10%"},
      {"measurement": "Population Tubulin-Different-Phenotype (%)", "setting": "[1]", "result": "30% and 23%"},
      {"measurement": "Total Cell Count", "setting": "[1]", "result": "249 and 326"},
      {"measurement": "Population Apoptotic (%)", "setting": "[2]", "result": "33% and 56%"},
      {"measurement": "Population Fragmented Nuclei (%)", "setting": "[2]", "result": "8% and 5%"},
      {"measurement": "Population Healthy Nuclei (%)", "setting": "[2]", "result": "76% and 80%"},
      {"measurement": "Population Hoechst High Intensity Objects (%)", "setting": "[2]", "result": "6% and 13%"},
      {"measurement": "Population Membrane Permeable-Phenotype (%)", "setting": "[2]", "result": 0, "unit": "%"},
      {"measurement": "Population Mitochondria Different-Phenotype (%)", "setting": "[2]", "result": "47% and 57%"},
      {"measurement": "Population Mitotic Cells (%)", "setting": "[2]", "result": "66% and 43%"},
      {"measurement": "Population Normal (%)", "setting": "[2]", "result": "93% and 86%"},
      {"measurement": "Population Pyknosed Nuclei (%)", "setting": "[2]", "result": "15% and 14%"},
      {"measurement": "Population Tubulin-Different-Phenotype (%)", "setting": "[2]", "result": "23% and 18%"},
      {"measurement": "Total Cell Count", "setting": "[2]", "result": "383 and 262"},
      {"measurement": "Population Apoptotic (%)", "setting": "[3]", "result": "37% and 43%"},
      {"measurement": "Population Fragmented Nuclei (%)", "setting": "[3]", "result": 9, "unit": "%"},
      {"measurement": "Population Healthy Nuclei (%)", "setting": "[3]", "result": "76% and 82%"},
      {"measurement": "Population Hoechst High Intensity Objects (%)", "setting": "[3]", "result": "4% and 7%"},
      {"measurement": "Population Membrane Permeable-Phenotype (%)", "setting": "[3]", "result": "1% and 0%"},
      {"measurement": "Population Mitochondria Different-Phenotype (%)", "setting": "[3]", "result": "30% and 39%"},
      {"measurement": "Population Mitotic Cells (%)", "setting": "[3]", "result": "62% and 56%"},
      {"measurement": "Population Normal (%)", "setting": "[3]", "result": "95% and 92%"},
      {"measurement": "Population Pyknosed Nuclei (%)", "setting": "[3]", "result": "14% and 8%"},
      {"measurement": "Population Tubulin-Different-Phenotype (%)", "setting": "[3]", "result": "19% and 16%"},
      {"measurement": "Total Cell Count", "setting": "[3]", "result": "313 and 404"},
      {"measurement": "Population Apoptotic (%)", "setting": "[4]", "result": "30% and 44%"},
      {"measurement": "Population Fragmented Nuclei (%)", "setting": "[4]", "result": "10% and 8%"},
      {"measurement": "Population Healthy Nuclei (%)", "setting": "[4]", "result": "73% and 78%"},
      {"measurement": "Population Hoechst High Intensity Objects (%)", "setting": "[4]", "result": "4% and 12%"},
      {"measurement": "Population Membrane Permeable-Phenotype (%)", "setting": "[4]", "result": 0, "unit": "%"},
      {"measurement": "Population Mitochondria Different-Phenotype (%)", "setting": "[4]", "result": "34% and 41%"},
      {"measurement": "Population Mitotic Cells (%)", "setting": "[4]", "result": "69% and 55%"},
      {"measurement": "Population Normal (%)", "setting": "[4]", "result": "95% and 87%"},
      {"measurement": "Population Pyknosed Nuclei (%)", "setting": "[4]", "result": "15% and 12%"},
      {"measurement": "Population Tubulin-Different-Phenotype (%)", "setting": "[4]", "result": "18% and 17%"},
      {"measurement": "Total Cell Count", "setting": "[4]", "result": "441 and 318"},
      {"measurement": "Population Apoptotic (%)", "setting": "[5]", "result": "27% and 40%"},
      {"measurement": "Population Fragmented Nuclei (%)", "setting": "[5]", "result": "17% and 12%"},
      {"measurement": "Population Healthy Nuclei (%)", "setting": "[5]", "result": "72% and 80%"},
      {"measurement": "Population Hoechst High Intensity Objects (%)", "setting": "[5]", "result": "2% and 3%"},
      {"measurement": "Population Membrane Permeable-Phenotype (%)", "setting": "[5]", "result": "3% and 0%"},
      {"measurement": "Population Mitochondria Different-Phenotype (%)", "setting": "[5]", "result": "22% and 23%"},
      {"measurement": "Population Mitotic Cells (%)", "setting": "[5]", "result": "72% and 59%"},
      {"measurement": "Population Normal (%)", "setting": "[5]", "result": "97% and 96%"},
      {"measurement": "Population Pyknosed Nuclei (%)", "setting": "[5]", "result": "10% and 7%"},
      {"measurement": "Population Tubulin-Different-Phenotype (%)", "setting": "[5]", "result": "13% and 10%"},
      {"measurement": "Total Cell Count", "setting": "[5]", "result": "600 and 605"},
      {"measurement": "Population Apoptotic (%)", "setting": "[6]", "result": "26% and 53%"},
      {"measurement": "Population Fragmented Nuclei (%)", "setting": "[6]", "result": 14, "unit": "%"},
      {"measurement": "Population Healthy Nuclei (%)", "setting": "[6]", "result": "77% and 79%"},
      {"measurement": "Population Hoechst High Intensity Objects (%)", "setting": "[6]", "result": "2% and 7%"},
      {"measurement": "Population Membrane Permeable-Phenotype (%)", "setting": "[6]", "result": "1% and 0%"},
      {"measurement": "Population Mitochondria Different-Phenotype (%)", "setting": "[6]", "result": "18% and 27%"},
      {"measurement": "Population Mitotic Cells (%)", "setting": "[6]", "result": "73% and 46%"},
      {"measurement": "Population Normal (%)", "setting": "[6]", "result": "97% and 92%"},
      {"measurement": "Population Pyknosed Nuclei (%)", "setting": "[6]", "result": "8% and 5%"},
      {"measurement": "Population Tubulin-Different-Phenotype (%)", "setting": "[6]", "result": "13% and 15%"},
      {"measurement": "Total Cell Count", "setting": "[6]", "result": "711 and 480"}
    ]}
  ]
}
